Experimental data taken from article PMC11734723 (Science Advances, 2025).
Where two headings read alike, the source gives them in different places.

How the values were obtained:
[1] = target: T1, TRPC5 (Homo sapiens, UniProt Q9UL62); test: Carbachol-induced Sr2+ entry in TRPC5-overexpressing HEK293 cells; format: cell-based; settings: read-out: IC50 of Cch-induced Sr2+ entry; Cch 100 nM, Sr2+ 3 mM
T1 sequence (Q9UL62 1-973): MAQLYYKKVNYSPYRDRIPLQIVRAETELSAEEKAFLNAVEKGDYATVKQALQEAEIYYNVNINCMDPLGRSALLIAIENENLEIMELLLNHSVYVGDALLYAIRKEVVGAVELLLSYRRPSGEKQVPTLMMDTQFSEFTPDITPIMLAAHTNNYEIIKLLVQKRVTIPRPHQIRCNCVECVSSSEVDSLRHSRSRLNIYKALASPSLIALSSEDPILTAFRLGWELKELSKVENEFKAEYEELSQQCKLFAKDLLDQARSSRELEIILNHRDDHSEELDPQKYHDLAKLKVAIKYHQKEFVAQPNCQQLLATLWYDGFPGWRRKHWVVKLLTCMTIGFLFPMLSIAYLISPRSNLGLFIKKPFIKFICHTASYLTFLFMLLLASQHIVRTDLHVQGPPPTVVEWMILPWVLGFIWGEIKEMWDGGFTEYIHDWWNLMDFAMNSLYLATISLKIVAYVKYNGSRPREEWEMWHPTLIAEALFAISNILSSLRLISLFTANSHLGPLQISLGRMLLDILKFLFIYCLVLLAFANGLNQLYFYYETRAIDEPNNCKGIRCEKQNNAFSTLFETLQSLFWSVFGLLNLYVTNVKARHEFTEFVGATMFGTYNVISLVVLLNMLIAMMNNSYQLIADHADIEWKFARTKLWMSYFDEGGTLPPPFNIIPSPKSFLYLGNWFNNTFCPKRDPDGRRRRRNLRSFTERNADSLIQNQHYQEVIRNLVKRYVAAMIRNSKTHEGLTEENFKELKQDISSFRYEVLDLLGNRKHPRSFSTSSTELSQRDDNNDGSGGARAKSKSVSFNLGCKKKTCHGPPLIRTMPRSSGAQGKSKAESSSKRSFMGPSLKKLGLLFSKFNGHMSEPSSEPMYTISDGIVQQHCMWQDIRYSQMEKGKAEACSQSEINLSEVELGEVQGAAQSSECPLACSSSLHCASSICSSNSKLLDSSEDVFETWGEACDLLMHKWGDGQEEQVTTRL
In short: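 HEK293 cells were electroporated with GFP-tagged TRPC4, TRPC5 or TRPC7, plated after 24 h and cultured 48 h under selection; only high-GFP cells were analysed. Coverslip cells were loaded with Fura2 (2 µM) and treated with carbachol (100 nM) plus test compound (0 to 100 µM). Entry was measured after adding Sr²⁺ (3 mM), read as the 340/380 ratio; n = 3 to 5.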

[2] = system: murine BMSMCs; format: cell-based, mouse; settings: ELP-004 100 nM
[3] = system: murine BMSMCs; test: Pit assay on osteo-assay surface plates, murine BMSMC-derived osteoclasts; format: cell-based, mouse; settings: ELP-004 100 nM
In short: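 Murine BMSMC osteoclasts were grown on synthetic bone-mimetic surface plates with ±test compound (100 nM), fed every 3–5 days, and assayed on days 7, 14 and 21. Cells were removed with 10% bleach (5 min). Matrix was stained with 1% silver nitrate under UV for 20–45 min, treated with 2.5% sodium thiosulphate and dehydrated in ethanol. Average size of 10–30 pits was measured.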

[4] = system: TRPC4^−/− and TRPC(1–7)^−/− BMSMCs; test: Osteoclastogenesis from TRPC4−/− and TRPC; format: cell-based, mouse
In short: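 Myeloid cells from bone marrow and spleen of TRPC4−/− and TRPC(1–7)−/− mice were cultured in αMEM, 10% FBS and mCSF (50 ng/ml). RANKL (1 or 100 ng/ml) was added at 24 h, and TNFα (2 ng/ml) and test compound (100 nM) 2–3 days later as indicated. Cultures ran 14–21 days with feeding every 3–5 days before TRAP, Ca²⁺ and pit read-outs.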

[5] = system: Human PBMCs; test: TRAP staining, multinucleation and cell size of human PBMC-derived osteoclasts; format: cell-based; settings: ELP-004 100 nM; for effect on multinucleation: 14 days
In short: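 Human PBMCs were grown with human mCSF (50 ng/ml) plus RANKL (100 ng/ml), or RANKL (1 ng/ml) with TNFα (2 ng/ml), ±test compound (100 nM), for 14 days. Cells were fixed with 2% PFA (30 min, RT) and stained for TRAP with ELF-97 (200 µM) in acetate/nitrite/tartrate buffer (15 min, RT). After permeabilisation, nuclei were counterstained with 7-AAD. Confocal images were scored for TRAP intensity, TRAP-positive cells and nuclei per cell.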

IC50 [1]: 11.5 nM
SMILES: CCC(=O)N(C)c1ccc(Cl)c(Cl)c1 [ELP-004]
effect on TRAP intensity ([2]; LTB4/RANKL): completely prevented the increase
effect on number of TRAP-positive cells ([2]; LTB4/RANKL): no effect
effect on multinucleation ([2]; LTB4/RANKL, days 7 and 14): significant ELP-004–induced decreases
effect on TRAP intensity ([2]; RANKL (100 ng/ml)): no impact
effect on number of TRAP-positive cells ([2]; RANKL (100 ng/ml)): no impact
effect on number of TRAP-positive cells ([2]; TNFα (2 ng/ml)/RANKL (1 ng/ml)): no significant effect
effect on TRAP intensity increases ([2]; TNFα/RANKL): severely attenuated
effect on number of multinuclear cells ([2]; TNFα/RANKL, P < 0.0005): significantly attenuated
effect on TRAP-positive cells ([2]; mCSF (50 ng/ml) only): no effect
effect on TRAP-positive cells ([2]; mCSF + RANKL (1 ng/ml)): no effect
effect on matrix degradation ([3]; LTB4/RANKL): potent inhibition
effect on pit formation (matrix degradation) ([3]; RANKL (100 ng/ml)): significant ELP-004–induced inhibition observed on day 21
effect on matrix degradation ([3]; TNFα/RANKL): completely abolished
effect on intracellular Ca2+ ([4]; RANKL or RANKL/TNFα osteoclasts from knockout BMSMCs): no effect
effect on TRAP expression ([4]; knockout BMSMCs): no effect
effect on cell size ([4]; knockout BMSMCs): no effect
effect on multinucleation ([4]; knockout BMSMCs): no effect
effect on pit formation ([4]; knockout BMSMCs): no effect
effect on multinucleation ([5]; RANKL): significantly inhibited
effect on intensity of TRAP+ cells ([5]; RANKL): not intensity
effect on number of TRAP+ cells ([5]; RANKL): inhibited the number
effect on cell size ([5]; TNFα-induced osteoclasts): significantly reduced
effect on multinucleation ([5]; TNFα/RANKL): significantly inhibited
effect on intensity of TRAP+ cells ([5]; TNFα/RANKL): inhibited
effect on number of TRAP+ cells ([5]; TNFα/RANKL): inhibited
